Laboratory results taken from ChEMBL document CHEMBL1765010, “Reversible competitive α-ketoheterocycle inhibitors of fatty acid amide hydrolase containing additional conformational constraints in the acyl side chain: orally active, long-acting analgesics” (J Med Chem, 2011).
The source made the active and inactive calls.

Columns and labels:
[1] = system: Mus musculus; experiment: Inhibition of FAAH in C57Bl/6J mouse brain assessed as increase of N-palmitoyl ethanolamine level at 30 mg/kg, ip after 1 hr relative to control; format: functional; settings: route intraperitoneal
Method in brief: (§1)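 Male C57Bl/6J mice (<6 months, 20–28 g) dosed i.p. at 30 mg/kg in 18:1:1 saline:ethanol:emulphor emulsion; brains taken 1 h later. One mouse in the initial screen, 3 per group in the follow-up. Brain homogenized in CHCl3:MeOH:Tris pH 8.0 with deuterated lipid standards; organic extract quantified by reverse-phase C18 LC-ESI-MS/MS against vehicle controls.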

[2] = system: Mus musculus; experiment: Inhibition of FAAH in C57Bl/6J mouse brain assessed as increase of arachidonic acid level at 30 mg/kg, ip after 1 hr relative to control; format: functional; settings: route intraperitoneal; method in brief: as §1
[3] = system: Mus musculus; experiment: Inhibition of FAAH in C57Bl/6J mouse brain assessed as increase of anandamide level at 30 mg/kg, ip after 1 hr relative to control; format: functional; settings: route intraperitoneal; method in brief: as §1
[4] = system: Mus musculus; experiment: Inhibition of FAAH in C57Bl/6J mouse brain assessed as increase of 2-arachidonoylglycerol level at 30 mg/kg, ip after 1 hr relative to control; format: functional; settings: route intraperitoneal; method in brief: as §1
[5] = biological target: T1, Fatty-acid amide hydrolase 1 (Rattus norvegicus, UniProt P97612); experiment: Inhibition of rat FAAH expressed in E. coli assessed as [14C]-labeled oleamide to oleic acid conversion
T1 sequence (P97612 whole entry): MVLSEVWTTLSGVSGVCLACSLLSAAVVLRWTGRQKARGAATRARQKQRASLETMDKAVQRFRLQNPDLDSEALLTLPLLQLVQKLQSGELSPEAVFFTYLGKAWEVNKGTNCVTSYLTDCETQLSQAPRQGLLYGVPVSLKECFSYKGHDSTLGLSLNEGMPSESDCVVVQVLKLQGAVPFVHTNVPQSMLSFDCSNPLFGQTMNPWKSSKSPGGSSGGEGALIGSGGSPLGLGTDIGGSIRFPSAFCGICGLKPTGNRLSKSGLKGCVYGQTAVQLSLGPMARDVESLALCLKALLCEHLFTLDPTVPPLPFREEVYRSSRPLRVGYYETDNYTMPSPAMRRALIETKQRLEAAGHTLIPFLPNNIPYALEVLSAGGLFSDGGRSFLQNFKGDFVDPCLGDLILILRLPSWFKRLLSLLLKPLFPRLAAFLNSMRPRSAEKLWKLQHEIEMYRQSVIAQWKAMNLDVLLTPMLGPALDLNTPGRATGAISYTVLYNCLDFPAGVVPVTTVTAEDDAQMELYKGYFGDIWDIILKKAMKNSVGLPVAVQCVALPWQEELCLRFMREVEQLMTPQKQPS

[6] = Inhibition of full-length human FAAH expressed in COS-7 cells assessed as [14C]-labeled oleamide to oleic acid conversion; format: cell-based
Method in brief: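 Substrate 20 μM 14C-oleamide; three inhibitor concentrations. Reaction stopped in 0.1 N HCl at three time points, extracted with EtOAc and read by TLC.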

[7] = system: Mus musculus; experiment: Antinociceptive activity in CD1 mouse assessed as thermal-stimulus induced tail flick latency at 1 to 3.2 mg/kg, iv after 150 mins; format: functional, organism-based
Method in brief: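 Mice given compound i.v.; tail-flick latency to 52 °C water measured at several times after dosing. Animals not responding within 5 s at baseline were excluded, and a 10 s cut-off was scored as 100%. % antinociception = 100 × (test − control latency)/(10 − control latency).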

Row | SMILES | Ki [5] | also measured
1 | O=C(O)c1cccc(-c2cnc(C(=O)C3Cc4ccc(Oc5ccccc5)cc4C3)o2)n1 (stereo not given) |  | fold change (FC) [1]: 1.2; fold change (FC) [2]: 0.8; fold change (FC) [3]: 1; fold change (FC) [4]: 0.9
2 | O=C(c1ncco1)[C@H]1CCc2cc(-c3ccccc3)ccc2C1 | 57 nM | 
3 | O=C(c1ncc(-c2ccccn2)o1)[C@@H]1CCc2ccccc2C1 | 3200 nM | 
4 | N#Cc1cnc(C(=O)[C@H]2CCc3cc(-c4ccccc4)ccc3C2)o1 | 3.4 nM | 
5 | O=C(O)c1cccc(-c2cnc(C(=O)[C@H]3Cc4ccc(Oc5ccccc5)cc4C3)o2)n1 | 71 nM | 
6 | COC(=O)c1cccc(-c2cnc(C(=O)[C@@H]3CCc4cc(-c5ccccc5)ccc4C3)o2)n1 | 700 nM | 
7 | O=C(O)c1cccc(-c2cnc(C(=O)[C@H]3CCc4cc(OCc5ccccc5)ccc4C3)o2)n1 | 34 nM | 
8 | COC(=O)c1cnc(C(=O)[C@H]2CCc3cc(-c4ccccc4)ccc3C2)o1 | 55 nM | 
9 | COC(=O)c1cnc(C(=O)[C@@H]2CCc3cc(Oc4ccccc4)ccc3C2)o1 | 59 nM | 
10 | O=C(c1ncc(-c2ccccn2)o1)[C@H]1CCc2ccccc2C1 | 430 nM | 
11 | COC(=O)c1cccc(-c2cnc(C(=O)[C@H]3CCc4cc(-c5ccccc5)ccc4C3)o2)n1 | 27 nM | 
12 | O=C(c1ncco1)[C@@H]1CCc2cc(-c3ccccc3)ccc2C1 | 460 nM | 
13 | COC(=O)c1nnc(C(=O)[C@H]2CCc3cc(Oc4ccccc4)ccc3C2)o1 | 1.5 nM | 
14 | COC(=O)c1cnc(C(=O)[C@@H]2CCc3cc(OCc4ccccc4)ccc3C2)o1 | 53 nM | 
15 | O=C(c1ncco1)[C@H]1CCc2ccccc2C1 | 5100 nM | 
16 | COC(=O)c1cnc(C(=O)[C@H]2CCc3cc(Oc4ccccc4)ccc3C2)o1 | 5.4 nM | 
17 | O=C(O)c1cccc(-c2cnc(C(=O)[C@H]3Cc4ccc(OCc5ccccc5)cc4C3)o2)n1 | 51 nM | 
18 | O=C(c1nnco1)[C@H]1CCc2cc(Oc3ccccc3)ccc2C1 | 0.5 nM | 
19 | O=C(c1ncc(-c2ccccn2)o1)[C@@H]1Cc2ccc(OCc3ccccc3)cc2C1 | 110 nM | 
20 | O=C(O)c1cccc(-c2cnc(C(=O)[C@@H]3CCc4cc(OCc5ccccc5)ccc4C3)o2)n1 | 740 nM | 
21 | O=C(c1ncc(-c2ccccn2)o1)[C@H]1CCc2cc(OCc3ccccc3)ccc2C1 | 3.2 nM | 
22 | O=C(c1ncco1)C1Cc2ccc(OCc3ccccc3)cc2C1 (racemic) |  | Ki [6]: > 24 nM
23 | O=C(c1nnco1)[C@@H]1CCc2cc(Oc3ccccc3)ccc2C1 | 1.4 nM | 
24 | O=C(c1ncco1)[C@H]1Cc2ccc(Oc3ccccc3)cc2C1 | 10 nM | 
25 | COC(=O)c1cccc(-c2cnc(C(=O)C3CCc4cc(OCc5ccccc5)ccc4C3)o2)n1 (racemic) |  | Ki [6]: > 10000 nM

Row | SMILES | Ki [5] | also measured
26 | O=C(c1ncco1)[C@H]1CCc2cc(Oc3ccccc3)ccc2C1 | 2.2 nM | 
27 | O=C(c1ncc(I)o1)[C@@H]1CCc2cc(OCc3ccccc3)ccc2C1 | 700 nM | 
28 | O=C(c1ncc(-c2ccccn2)o1)[C@H]1CCc2cc(-c3ccccc3)ccc2C1 | 7.2 nM | 
29 | O=C(c1ncc(-c2ccccn2)o1)[C@@H]1CCc2cc(-c3ccccc3)ccc2C1 | 240 nM | 
30 | COC(=O)c1cccc(-c2cnc(C(=O)[C@H]3CCc4cc(OCc5ccccc5)ccc4C3)o2)n1 | 18 nM | 
31 | O=C(c1nnc(-c2ccccn2)o1)[C@H]1CCc2cc(Oc3ccccc3)ccc2C1 | 1 nM | 
32 | O=C(c1ncco1)[C@H]1Cc2ccc(-c3ccccc3)cc2C1 | 27 nM | 
33 | O=C(O)c1cccc(-c2cnc(C(=O)[C@H]3CCc4cc(-c5ccccc5)ccc4C3)o2)n1 | 39 nM | 
34 | COC(=O)c1cccc(-c2cnc(C(=O)[C@@H]3Cc4ccc(OCc5ccccc5)cc4C3)o2)n1 | 130 nM | 
35 | O=C(c1ncco1)[C@@H]1Cc2ccc(Oc3ccccc3)cc2C1 | 200 nM | 
36 | O=C(O)c1cccc(-c2cnc(C(=O)[C@@H]3Cc4ccc(Oc5ccccc5)cc4C3)o2)n1 | 550 nM | 
37 | N#Cc1cnc(C(=O)[C@H]2CCc3cc(Oc4ccccc4)ccc3C2)o1 | 1.3 nM | 
38 | O=C(O)c1cccc(-c2cnc(C(=O)C3Cc4ccc(-c5ccccc5)cc4C3)o2)n1 (racemic) | 57 nM | 
39 | O=C(c1ncco1)[C@@H]1Cc2ccc(-c3ccccc3)cc2C1 | 140 nM | 
40 | O=C(c1ncco1)[C@@H]1CCc2ccccc2C1 | 12000 nM | 
41 | O=C(c1ncc(-c2ccccn2)o1)[C@H]1Cc2ccc(Oc3ccccc3)cc2C1 | 2.1 nM | 
42 | O=C(c1ncc(-c2ccccn2)o1)[C@@H]1Cc2ccc(Oc3ccccc3)cc2C1 | 42 nM | 
43 | O=C(c1ncc(I)o1)[C@H]1CCc2cc(OCc3ccccc3)ccc2C1 | 4.1 nM | 
44 | O=C(c1ncc(-c2ccccn2)o1)[C@H]1Cc2ccc(-c3ccccc3)cc2C1 | 1.9 nM | 
45 | COC(=O)c1cccc(-c2cnc(C(=O)[C@@H]3CCc4cc(OCc5ccccc5)ccc4C3)o2)n1 | 4500 nM | 
46 | O=C(c1ncc(-c2ccccn2)o1)[C@@H]1Cc2ccc(-c3ccccc3)cc2C1 | 600 nM | 
47 | O=C(c1ncco1)[C@@H]1CCc2cc(OCc3ccccc3)ccc2C1 | 87 nM | 
48 | O=C(O)c1cccc(-c2cnc(C(=O)[C@@H]3CCc4cc(Oc5ccccc5)ccc4C3)o2)n1 | 220 nM | 
49 | N#Cc1cnc(C(=O)[C@H]2CCc3cc(OCc4ccccc4)ccc3C2)o1 | 3.2 nM | 
50 | COC(=O)c1cccc(-c2cnc(C(=O)C3Cc4ccc(OCc5ccccc5)cc4C3)o2)n1 (racemic) |  | Ki [6]: > 10000 nM

Row | SMILES | Ki [5] | also measured
51 | COC(=O)c1cccc(-c2cnc(C(=O)[C@H]3Cc4ccc(Oc5ccccc5)cc4C3)o2)n1 | 98 nM | 
52 | O=C(c1nnc(-c2ccccn2)o1)[C@@H]1CCc2cc(Oc3ccccc3)ccc2C1 | 6.3 nM | 
53 | N#Cc1cnc(C(=O)[C@@H]2CCc3cc(-c4ccccc4)ccc3C2)o1 | 62 nM | 
54 | COC(=O)c1cnc(C(=O)[C@@H]2CCc3cc(-c4ccccc4)ccc3C2)o1 | 1400 nM | 
55 | COC(=O)c1cccc(-c2cnc(C(=O)C3Cc4ccc(-c5ccccc5)cc4C3)o2)n1 (racemic) | 6.2 nM | 
56 | COC(=O)c1cccc(-c2cnc(C(=O)[C@H]3Cc4ccc(OCc5ccccc5)cc4C3)o2)n1 | 5.8 nM | 
57 | COC(=O)c1cccc(-c2cnc(C(=O)[C@H]3CCc4cc(Oc5ccccc5)ccc4C3)o2)n1 | 2.2 nM | 
58 | COC(=O)c1cnc(C(=O)[C@H]2CCc3cc(OCc4ccccc4)ccc3C2)o1 | 2.9 nM | 
59 | O=C(c1ncc(-c2ccccn2)o1)[C@H]1Cc2ccc(OCc3ccccc3)cc2C1 | 1.4 nM | 
60 | N#Cc1cnc(C(=O)[C@@H]2CCc3cc(Oc4ccccc4)ccc3C2)o1 | 54 nM | 
61 | O=C(c1ncc(-c2ccccn2)o1)[C@@H]1CCc2cc(Oc3ccccc3)ccc2C1 | 290 nM | 
62 | O=C(c1ncco1)C1CCc2cc(OCc3ccccc3)ccc2C1 (racemic) |  | Ki [6]: > 10000 nM
63 | O=C(c1ncc(-c2ccccn2)o1)C1Cc2ccc(Oc3ccccc3)cc2C1 (stereo not given) |  | fold change (FC) [1]: 7.4; fold change (FC) [2]: 0.9; fold change (FC) [3]: 3; fold change (FC) [4]: 0.8
64 | O=C(O)c1cccc(-c2cnc(C(=O)[C@@H]3Cc4ccc(OCc5ccccc5)cc4C3)o2)n1 | 660 nM | 
65 | O=C(c1ncc(-c2ccccn2)o1)[C@@H]1CCc2cc(OCc3ccccc3)ccc2C1 | 300 nM | 
66 | COC(=O)c1cccc(-c2cnc(C(=O)[C@@H]3CCc4cc(Oc5ccccc5)ccc4C3)o2)n1 | 870 nM | 
67 | N#Cc1cnc(C(=O)[C@@H]2CCc3cc(OCc4ccccc4)ccc3C2)o1 | 120 nM | 
68 | COC(=O)c1nnc(C(=O)[C@@H]2CCc3cc(Oc4ccccc4)ccc3C2)o1 | 1.6 nM | 
69 | COC(=O)c1cccc(-c2cnc(C(=O)[C@@H]3Cc4ccc(Oc5ccccc5)cc4C3)o2)n1 | 790 nM | 
70 | O=C(c1ncco1)[C@H]1CCc2cc(OCc3ccccc3)ccc2C1 | 6.1 nM | 
71 | O=C(O)c1cccc(-c2cnc(C(=O)[C@@H]3CCc4cc(-c5ccccc5)ccc4C3)o2)n1 | 500 nM | 
72 | CN1CC[C@]23c4c5ccc(O)c4O[C@H]2[C@@H](O)C=C[C@H]3[C@H]1C5 |  | Activity [7]: Active
73 | O=C(c1ncco1)[C@@H]1CCc2cc(Oc3ccccc3)ccc2C1 | 410 nM | 
74 | O=C(c1ncc(I)o1)C1CCc2cc(OCc3ccccc3)ccc2C1 (racemic) | 8 nM | 
